# Laboratory results reported in the RNAGym collection of RNA variant scans (doi:10.1126/science.aae0568).
# Variants at the floor of the assay were thinned out.
# B1: tRNA (parent)
# chain: GUUCCGUUGGCGUAAUGGUAACGCGUCUCCCUCCUAAGGAGAAGACUGCGGGUUCGAGUCCCGUACGGAACG
# Variants of: B1
# Assay: yeast fitness relative to wild type (ratio to wild type); higher = fitter; tRNA-Arg(CCU), competitive growth, 37 C, YPD
# Method in brief: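 Gene amplicons from the start population and from each of six end populations were read by 100-nucleotide paired-end sequencing. Those end populations came from pooled Saccharomyces cerevisiae strains carrying tRNA-Arg(CCU) gene variants at the native locus, competed in YPD at 37°C for 24 hours. Fitness relative to wild type was worked out from changes in genotype frequencies. Genotypes needed ≥ 100 starting reads, and estimates < 0.5 were set to 0.5.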
row,Variant,yeast fitness
1,GUUCGGUUCGCGUAAUGGUAACGCGUCUUUCUCCUAAGGAGAAGACUGCGGGUUAGAGUCCCGUGCGGAACG [C5G G9C C29U C30U C55A A65G],≤ 0.5
2,GUUCGGUUAGCGUAAUGGUAACGCGUCUCGCUCCUAAGGAGAAGACUGCGGGUUCGAGUCCCGUACGGAACG [C5G G9A C30G],≤ 0.5
3,GUUCGGUUGCCGGAAUGGUAACGCGUCUCCCUCCUAAGGGGAAGACUGCGGGUACGAGUCCCGUACGGAACG [C5G G10C U13G A40G U54A],≤ 0.5
4,GUUCGGUUGGCGUAAUGGUAACGCGUCUCCCUCUUAAGGAGAAGACUGCGGGUUCGAGUCCCGUAUGGAACG [C5G C34U C66U],≤ 0.5
5,GUUCGCUUGGCGUAAUGGUAUCGCGUCUCCCUCCUAAGGAGAAGACUGCGGGUUCGAGUCCCGUACGGAACG [C5G G6C A21U],0.544
6,GUUCGGUUAGCGUAAUGGUAACGCGUCUCCCUCCUAAGGAGAGGACUCCGGGUUCGAGUCCCGUACGGAACG [C5G G9A A43G G48C],≤ 0.5
7,GUUCGGUUCGCGUAAUGGUAACGCGUCUCCCUCCGAAGGAGAAGACUGCGGGUUCGAGUCCCGUAUGGAACG [C5G G9C U35G C66U],≤ 0.5
8,GUUCGCUUGGCGUAAUGGUAACGCGUCUCCCUCCUAAGGAGAAGACUGCGGGUUCGAGUCCCGUACGGAACG [C5G G6C],0.718
9,GUUCGGUUGGCGUAAUGGUAACGCGUCUCCCUCCUAAGGAGAAGACUGCGGGUUGGAGUCCCGUACGGAACG [C5G C55G],0.685
10,GUUCGGUUGACGUAAUGGUAACGCGUCUCUCUCCUAAGGAGCAGACUGCGGGUUCGAGUCCCGUACGGAGCG [C5G G10A C30U A42C A70G],≤ 0.5
11,GUUCGGUUCGCGUAAUGGUAACGCGUCUCCCUACCAAGGAGAAGAUUGUGGCUUCGAGUCUCGUAUGGAACG [C5G G9C C33A U35C C46U C49U G52C C61U C66U],≤ 0.5
12,GUUCGGUUGGCGUAAUGGUAACGCGUCUCCCUCCUAAGGAGAAGAGUGCGGGUUCGAGUCCCGUACGGAACG [C5G C46G],0.751
13,GUUCGGUUGGCGUAAUGGUAACGCGUCUCCCUCCUAAGGAGAAGACUGCGGGUUGGAGUCCCGUCCAGAACG [C5G C55G A65C G67A],≤ 0.5
14,GUUCGGUUGCCGUAAUGGUAACGCGUCUCCCUCCUAAGGAGAAGACUGCGGGUUCGAGUCCCGUACGGCACG [C5G G10C A69C],0.556
15,GUUCGGUUAGCGUAAUGGUAACGCGUCUCCCUCCUAAGGAGAAGACUGCGGGUUCGAGUCUCGUACGGAACG [C5G G9A C61U],≤ 0.5
16,GUUCGGUUGGCGUAAUGGUAACGCGUCUCCCUCCUAAGGAGAAGACUGCGGGUUAGUGUCCCGUACGGAACG [C5G C55A A57U],0.55
17,GUUCGGUUGGCGUAAUGGUAACGCGUCUCCCUCCUAAGGAGAAGACUGCGGGUUCGAGUCCCGUAUAGAACG [C5G C66U G67A],0.533
18,GUUCGGUUGGCAUAAUGGUAACGCGUCUCCCUCCUAAGGAGAGGACUGCGGGUUCGAGUCCCGUACGGAACG [C5G G12A A43G],0.536
19,GUUCGGUUCGCGUAAUGGUGACGCGUCUCCCUCCUAAGGCGAAGACUGCGGGUUCGAAUCCCGUACGGAACG [C5G G9C A20G A40C G58A],≤ 0.5

row,Variant,yeast fitness
1,GUUCGGUUGGCGUAAUAGUCACGCGUCUCCCUCCUAAGGAGAAGACUGGGGGUUCGAGUCCCAUACGGAACG [C5G G17A A20C C49G G63A],≤ 0.5
2,GUUCGGUUAGCGUCAUGGUAACGCGUCUCCCUCCUAGGGAGAAGACUGCGGGUUCGAGUCCGGUACGGAACG [C5G G9A A14C A37G C62G],≤ 0.5
3,GUUCGAUUGGCGUAAUGGUAACGUGUCUCCCUCCUAAGGAGAAGACUGCGGGUUCGAGUCCCGUACGGAACG [C5G G6A C24U],0.577
4,GUUCGGUUGGCGUAAUGGUAACGCGUCUCCCUCCUAAGGAGAAGAUUGCAGGUUCGAGUCCCGUACGGAACG [C5G C46U G50A],0.731
5,GUUCGGUUCGCGUAAUGGUAACGCGUCUCCCUCCUAAGGAGAGGACUGCGGGUUCGAGUCCCGUACGGAUCG [C5G G9C A43G A70U],≤ 0.5
6,GUUCGGUUGGCAUAAUGGUAACGCGUCUCCUUCCUAAGGAGAAGACUGGGGGUUCGAGUCCCGUACGGAACG [C5G G12A C31U C49G],≤ 0.5
7,GUUCGGUUGGCCUAAUGGAAACGCGUCUCCAUCCUAAGGAGAAGACUGCGGGUUCGAGUCCCGUACGGAACG [C5G G12C U19A C31A],≤ 0.5
8,GUUCGGUUGGCGUAAUGGUAACGCGUCUCCCUCCUAAGGAGAAGACUGCGGGUUCGAGUGCGGUACCGUACG [C5G C60G C62G G67C A69U],0.654
9,GUUCGGUUGGCGUAAUGGUAACGCGUCUCCCUCCUAAGGAGAAGAAUGCGGGUUCGGGUCCCGUACGGAACG [C5G C46A A57G],0.705
10,GUUCGGUUGGCAUGAUGGUAACGCGUCUCCCUCCAAAGGAGAAGACUGCGGGUUCGAGUCCCGUACGGAACG [C5G G12A A14G U35A],≤ 0.5
11,GUUCGGUUGGCCUAAUGGUAACGCGUCUCCCUUCUAAGGAGAAGACUGCGGGUUCGAGUCCCGUACGCAACG [C5G G12C C33U G68C],0.612
12,GUUCGGUUGCCGUAAUGGUAACGCGUCUCCCUCCUAAGGAGAAGACUGCGGAUACGAGUCCCGUACGGAACG [C5G G10C G52A U54A],0.55
13,GUUCGGUUGAGGUAAGGGUAACGCGUCUCCCUGCUAAGGAGAAGACUGCGGGUUCGAGUCCCGUACGGAACG [C5G G10A C11G U16G C33G],0.551
14,GUUCGGUUGGCGUAAUGGUAACGCGUCUCCCUCCUAAGGAGAAGACUGCGGGUUCGAGUCCCGUAAGGAACG [C5G C66A],0.703
15,GUUCGAUUGGCGUAAUGGUAACGCGUCUCCCUCCUAAGGAGAAGACAGCGGGUUCGAGUCCCGUACGCAACG [C5G G6A U47A G68C],0.546
16,GUUCGGUUGGCGUAAUGGUAACGCGUCUCCCUCCUAAGGAGAAGAGUGCGGGUUCGAGUCCCGUGCGGAACG [C5G C46G A65G],0.594
17,GUUCGGUUGGCGUAAUGGUAACGCGUCUCCCUCCUAAGGAGAAGAUUGCGGGUUCGAGUCCCGUACAGAACG [C5G C46U G67A],0.683
18,GUUCGGUUGGCGUAAUGGUAACGCGUCUCCCUCCUAAGGAGAAGAAUACGGGUUCGAGUCCCGGACGGAACG [C5G C46A G48A U64G],0.546
19,GUUCGGUUGGCGUAAUAGUCACGCGUCUCCCUCCUAAGGAGAAGACUGCGGAUUCGAGUCCCGUUCGGAACG [C5G G17A A20C G52A A65U],≤ 0.5
